Experimental data from publication PMC9647759 (Pharmaceutical Chemistry Journal, 2022).

Tests used:
female Wistar rats = assay: Acute oral toxicity; type: in vivo; details: 100 mg/kg, observed 48 h for mortality
How it was run: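 Female Wistar rats were fasted overnight, then given the test compound orally as a single 100 mg/kg dose. Animals were watched for signs of morbidity […].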

Vero cells = assay: In vitro cytotoxicity assay on Vero cells; type: cell-based, monkeys; details: 100 μM, 24 h, 3000 Vero cells/well
How it was run: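 Vero cells, about 3000 per well at 90% confluency, were exposed to the test compound at 100 μM for 24 h at 37°C in a CO2 incubator. The percentage of metabolically active cells was compared with untreated control to give cytotoxicity. Three independent runs were done.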

Row | Compound | toxicity in vivo (female Wistar rats) | toxicity in vitro (Vero cells)
1 | Cc1nc2ccccc2n1CC(=O)NN [MBNHYD, 2-(2-methyl-1H-benzimidazol-1-yl) acetohydrazide] | non-toxic | non-toxic
2 | Cc1nc2ccccc2n1CC(=O)NNc1ccccc1 [MBPHYD, 2-(2-methyl-1H-benzimidazol-1-yl)-N′-phenylacetohydrazide] | non-toxic | non-toxic
